The source made the active and inactive calls. The rule behind the calls is not given here.
Key:
[1] = target: T1, Cytochrome P450 1A2 (Homo sapiens, UniProt P05177); test: Inhibition of CYP1A2 in human liver microsomes; format: ADME, Microsome
T1 sequence (P05177 whole entry): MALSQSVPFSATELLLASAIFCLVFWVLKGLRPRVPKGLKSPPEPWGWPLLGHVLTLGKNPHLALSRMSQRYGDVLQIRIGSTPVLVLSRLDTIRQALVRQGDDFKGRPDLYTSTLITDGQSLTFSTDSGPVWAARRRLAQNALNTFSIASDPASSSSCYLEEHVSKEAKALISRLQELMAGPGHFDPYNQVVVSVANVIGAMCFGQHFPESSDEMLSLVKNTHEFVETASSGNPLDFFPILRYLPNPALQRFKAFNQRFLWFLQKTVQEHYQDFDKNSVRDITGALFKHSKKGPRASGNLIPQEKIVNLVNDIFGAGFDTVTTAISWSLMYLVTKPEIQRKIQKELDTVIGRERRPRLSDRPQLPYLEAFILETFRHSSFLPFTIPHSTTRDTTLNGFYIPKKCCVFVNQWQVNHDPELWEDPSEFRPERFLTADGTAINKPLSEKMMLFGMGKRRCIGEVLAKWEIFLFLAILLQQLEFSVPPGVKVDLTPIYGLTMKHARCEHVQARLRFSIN

[2] = target: Cytochrome P450 2C9 (Homo sapiens, UniProt P11712); test: Inhibition of CYP2C9 in human liver microsomes; format: ADME, Microsome
Cytochrome P450 2C9, sequence (P11712 whole entry): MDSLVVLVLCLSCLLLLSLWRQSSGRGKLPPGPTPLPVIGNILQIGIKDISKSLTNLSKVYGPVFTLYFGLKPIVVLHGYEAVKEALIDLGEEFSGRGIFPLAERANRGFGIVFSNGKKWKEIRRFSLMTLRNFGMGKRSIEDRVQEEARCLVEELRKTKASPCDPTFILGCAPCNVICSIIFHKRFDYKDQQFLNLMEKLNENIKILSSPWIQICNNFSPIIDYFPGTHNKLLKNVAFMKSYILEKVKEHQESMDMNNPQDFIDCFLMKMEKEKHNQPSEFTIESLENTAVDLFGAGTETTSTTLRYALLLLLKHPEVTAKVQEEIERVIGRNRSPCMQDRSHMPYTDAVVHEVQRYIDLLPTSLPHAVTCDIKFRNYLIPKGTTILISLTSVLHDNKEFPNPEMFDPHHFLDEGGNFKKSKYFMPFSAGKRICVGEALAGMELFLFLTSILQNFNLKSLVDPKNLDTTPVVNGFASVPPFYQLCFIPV

[3] = system: SH-SY5Y; test: Induction of CYP26A1 mRNA expression in human SH-SY5Y cells at 1 uM after 72 hrs by RT-PCR analysis in presence of 0.1 uM of all-trans retinoic acid; format: functional
How it was run: (§1)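 SH-SY5Y cells exposed 72 h to test agent at 1 μM alone or with 0.1 μM ATRA. Total RNA extracted, reverse transcribed, and quantified by real-time PCR with TaqMan probes for CYP26A1 and β-actin. CYP26A1 was normalized to β-actin and reported as fold increase over cells given ATRA alone.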

[4] = system: SH-SY5Y; test: Induction of CYP26A1 mRNA expression in human SH-SY5Y cells at 1 uM after 72 hrs by RT-PCR analysis; format: functional, cell-based; how it was run: as §1
[5] = target: Cytochrome P450 2D6 (Homo sapiens, UniProt P10635); test: Inhibition of CYP2D6 in human liver microsomes; format: ADME, Microsome
Cytochrome P450 2D6, sequence (P10635 whole entry): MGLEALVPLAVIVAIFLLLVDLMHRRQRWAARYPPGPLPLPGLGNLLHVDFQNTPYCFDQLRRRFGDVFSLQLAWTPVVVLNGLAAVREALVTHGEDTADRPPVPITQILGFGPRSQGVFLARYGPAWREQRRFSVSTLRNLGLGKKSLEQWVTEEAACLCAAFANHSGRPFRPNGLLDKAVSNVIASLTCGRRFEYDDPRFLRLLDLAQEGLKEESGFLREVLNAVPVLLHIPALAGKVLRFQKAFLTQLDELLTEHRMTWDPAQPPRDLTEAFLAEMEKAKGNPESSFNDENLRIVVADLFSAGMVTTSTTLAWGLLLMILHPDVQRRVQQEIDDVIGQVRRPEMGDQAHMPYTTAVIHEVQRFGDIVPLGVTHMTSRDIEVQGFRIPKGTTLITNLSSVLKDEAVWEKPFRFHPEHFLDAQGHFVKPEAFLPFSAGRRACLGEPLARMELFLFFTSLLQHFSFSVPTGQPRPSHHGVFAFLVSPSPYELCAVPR

[6] = target: T2, Cytochrome P450 26A1 (Homo sapiens, UniProt O43174); test: Inhibition of CYP26A1 in human MCF7 cell microsomes using [3H]ATRA after 1 hr by scintillation counting; set-up: species or system Microsome
T2 sequence (O43174 whole entry): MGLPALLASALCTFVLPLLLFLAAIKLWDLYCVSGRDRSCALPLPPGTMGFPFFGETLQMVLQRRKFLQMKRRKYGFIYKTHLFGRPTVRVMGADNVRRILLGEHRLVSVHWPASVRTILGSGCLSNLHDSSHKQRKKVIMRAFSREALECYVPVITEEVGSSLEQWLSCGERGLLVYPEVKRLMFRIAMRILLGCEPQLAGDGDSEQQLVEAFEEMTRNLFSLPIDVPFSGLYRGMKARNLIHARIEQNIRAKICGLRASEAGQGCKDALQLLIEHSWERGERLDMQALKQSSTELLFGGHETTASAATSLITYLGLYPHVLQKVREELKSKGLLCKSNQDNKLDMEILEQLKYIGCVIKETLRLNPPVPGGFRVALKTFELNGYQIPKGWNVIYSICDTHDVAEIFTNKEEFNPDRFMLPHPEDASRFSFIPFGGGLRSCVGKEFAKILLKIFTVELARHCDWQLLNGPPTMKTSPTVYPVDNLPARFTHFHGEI
How it was run: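 Cell-free assay on MCF7 CYP26A1 microsomes with [11,12-3H]all-trans-retinoic acid as substrate. IC50 taken from the best fit of a four-point dose-response curve.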

[7] = target: CYP2C19 (Homo sapiens, UniProt P33261); test: Inhibition of CYP2C19 in human liver microsomes at 0.4 uM; format: ADME, Microsome
CYP2C19, sequence (P33261 whole entry): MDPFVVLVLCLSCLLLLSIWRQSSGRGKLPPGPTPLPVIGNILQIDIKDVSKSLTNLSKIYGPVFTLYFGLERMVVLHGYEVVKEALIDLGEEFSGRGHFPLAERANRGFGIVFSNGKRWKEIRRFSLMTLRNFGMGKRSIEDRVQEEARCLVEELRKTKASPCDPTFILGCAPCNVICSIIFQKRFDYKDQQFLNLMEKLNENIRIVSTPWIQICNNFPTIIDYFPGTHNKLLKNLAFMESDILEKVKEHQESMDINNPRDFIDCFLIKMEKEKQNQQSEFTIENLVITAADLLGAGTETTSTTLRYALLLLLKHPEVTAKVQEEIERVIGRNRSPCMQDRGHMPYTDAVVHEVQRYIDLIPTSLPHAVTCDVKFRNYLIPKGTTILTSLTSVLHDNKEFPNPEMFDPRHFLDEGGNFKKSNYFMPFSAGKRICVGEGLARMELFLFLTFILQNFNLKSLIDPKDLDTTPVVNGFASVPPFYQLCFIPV

[8] = target: CYP3A4 (Homo sapiens, UniProt P08684); test: Inhibition of CYP3A4 in human liver microsomes at 0.4 uM; format: ADME, Microsome
CYP3A4, sequence (P08684 whole entry): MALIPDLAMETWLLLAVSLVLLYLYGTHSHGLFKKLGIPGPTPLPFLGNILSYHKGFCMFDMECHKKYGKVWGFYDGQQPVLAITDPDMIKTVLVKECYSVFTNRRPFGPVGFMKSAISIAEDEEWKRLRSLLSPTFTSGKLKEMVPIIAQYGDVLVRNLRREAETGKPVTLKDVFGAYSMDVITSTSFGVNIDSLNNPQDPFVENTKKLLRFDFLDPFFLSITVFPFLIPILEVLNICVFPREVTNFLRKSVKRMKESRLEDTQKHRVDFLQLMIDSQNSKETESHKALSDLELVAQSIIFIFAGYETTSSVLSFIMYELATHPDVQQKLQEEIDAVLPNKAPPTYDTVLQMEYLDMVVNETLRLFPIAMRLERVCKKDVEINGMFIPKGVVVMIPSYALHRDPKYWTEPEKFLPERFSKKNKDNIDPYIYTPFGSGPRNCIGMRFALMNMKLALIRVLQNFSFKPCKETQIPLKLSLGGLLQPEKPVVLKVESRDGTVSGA

[9] = target: T3, CYP1A2 (Homo sapiens, UniProt P05177); test: Inhibition of CYP1A2 in human liver microsomes at 0.4 uM; format: ADME, Microsome
T3 sequence (P05177 whole entry): T1 sequence (P05177 whole entry)

[10] = system: Salmonella typhimurium; test: Mutagenic activity in Salmonella Typhimurium TA100 by Ames test in presence of S9 mixture; format: toxicity, organism-based; conditions: salmonella enterica subsp. enterica serovar typhimurium
How it was run: (§2)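 Ames screen with Salmonella typhimurium strains TA98 and TA100, run with and without S-9 mix.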

[11] = target: CYP2C9 (Homo sapiens, UniProt P11712); test: Inhibition of CYP2C9 in human liver microsomes at 0.4 uM; format: ADME, Microsome
CYP2C9, sequence (P11712 whole entry): as the sequence (P11712 whole entry) above

[12] = target: CYP2D6 (Homo sapiens, UniProt P10635); test: Inhibition of CYP2D6 in human liver microsomes at 0.4 uM; format: ADME, Microsome
CYP2D6, sequence (P10635 whole entry): as the sequence (P10635 whole entry) above

[13] = Half life in human liver microsomes; format: ADME, Microsome
[14] = system: Salmonella typhimurium; test: Mutagenic activity in Salmonella Typhimurium TA98 by Ames test in presence of S9 mixture; format: toxicity, organism-based; conditions: salmonella enterica subsp. enterica serovar typhimurium; how it was run: as §2

For `C[C@H]([C@@H](c1ccc(Nc2nc3ccccc3s2)cc1)n1ccnc1)N(C)C`, the IC50 [1] was 8300 nM, the IC50 [2] was 5900 nM and the “fold change (FC)” value [3] was 4.7. The Activity [4] was “inactive”, the IC50 [5] was 3900 nM and the IC50 [6] was 10 nM.
In the case of `COC(=O)[C@@H](C)[C@H](c1ccc(Nc2ccccc2)cc1)n1ccnc1` (relative stereo), the Activity [3] is reported as “Active” and the IC50 [6] is reported as 40 nM.
With `COC(=O)C(C)(C)C(c1ccc(Nc2ccc3ccccc3c2)cc1)n1ccnc1` (stereo not drawn) the IC50 [1] was 1200 nM, the inhibition at 0.4 µM [7] was 11% and the inhibition at 0.4 µM [8] was 60%. For the same molecule, the IC50 [2] was 1500 nM, the inhibition at 0.4 µM [9] was 21% and the “fold change (FC)” value [3] was 5.8. For the same molecule, the Activity [10] was “Non-toxic”, the inhibition at 0.4 µM [11] was 41% and the inhibition at 0.4 µM [12] was 25%. The half-life [13] was 5 h, the IC50 [5] was 600 nM and the Activity [14] was “Non-toxic”. It also gave an IC50 [6] of 3 nM.
In the case of `COC(=O)[C@@H](C)[C@H](c1ccc(Nc2ccc3ccccc3c2)cc1)n1ccnc1` (relative stereo), the IC50 [6] is reported as 140 nM.
`CCOc1ccc2ccccc2c1Nc1ccc(C(n2ccnc2)C(C)(C)C(=O)OC)cc1` (stereo not drawn) showed an IC50 [6] of 125 nM.
For `COC(=O)C(C)(C)C(c1ccc(Cc2ccc3ccccc3c2)cc1)n1ccnc1` (stereo not drawn), the IC50 [6] was > 1000 nM.
With `COC(=O)C(C)(C)C(c1ccc(Nc2ccc3cc(O)ccc3c2)cc1)n1ccnc1` (stereo not drawn) the Activity [3] was “Active” and the IC50 [6] was 3 nM.
For `COC(=O)C(C)(C)C(c1ccc(Nc2nc3ccccc3o2)cc1)n1ccnc1` (stereo not drawn), the inhibition at 0.4 µM [7] was 13%, the inhibition at 0.4 µM [8] was 84% and the inhibition at 0.4 µM [9] was 31%. For the same molecule, the Activity [3] was “Active”, the inhibition at 0.4 µM [11] was 45% and the inhibition at 0.4 µM [12] was 55%. The IC50 [6] was 10 nM.
In the case of `COC(=O)C(C)(C)C(c1ccc(Nc2ccc3cc(OC)ccc3c2)cc1)n1ccnc1` (stereo not drawn), the IC50 [6] is reported as 8 nM.
`COC(=O)[C@H](C)[C@H](c1ccc(Nc2ccccc2)cc1)n1ccnc1` (relative stereo) showed an IC50 [6] of 26 nM.
For `COC(=O)[C@H](C)[C@H](c1ccc(Nc2ccc3ccccc3c2)cc1)n1ccnc1` (relative stereo), the Activity [3] was “Active” and the IC50 [6] was 50 nM.
In the case of `COC(=O)C(C)(C)C(c1ccc(Nc2ccccc2)cc1)n1ccnc1` (stereo not drawn), the Activity [3] is reported as “Active” and the IC50 [6] is reported as 10 nM.
With `COC(=O)C(C)(C)C(c1ccc(Nc2nc3ccccc3s2)cc1)n1ccnc1` (stereo not drawn) the inhibition at 0.4 µM [7] was 91%, the inhibition at 0.4 µM [8] was 46% and the inhibition at 0.4 µM [9] was 38%. For the same molecule, the inhibition at 0.4 µM [11] was 87%, the inhibition at 0.4 µM [12] was 11% and the IC50 [6] was 100 nM.
With `COC(=O)C(C)(C)C(c1ccc(Nc2ccc3c(c2)OCO3)cc1)n1ccnc1` (stereo not drawn) the Activity [3] was “Active” and the IC50 [6] was 8 nM.
In the case of `COC(=O)C(C)(C)C(c1ccc(Nc2ccc(-c3ccccc3)cc2)cc1)n1ccnc1` (stereo not drawn), the IC50 [6] is reported as 250 nM.
`COC(=O)C(C)(C)C(c1ccc(Nc2cccc3ccccc23)cc1)n1ccnc1` (stereo not drawn) gave an inhibition at 0.4 µM [7] of 49%, an inhibition at 0.4 µM [8] of 75% and an inhibition at 0.4 µM [9] of 15%. The Activity [3] was “Active”, the inhibition at 0.4 µM [11] was 48% and the inhibition at 0.4 µM [12] was 53%. For the same molecule, the IC50 [6] was 6 nM.
With `COC(=O)C(C)(C)C(c1ccc(Oc2ccc3ccccc3c2)cc1)n1ccnc1` (stereo not drawn) the IC50 [6] was > 1000 nM.
With `Clc1cccc(C(c2ccc3[nH]cnc3c2)n2ccnc2)c1` (stereo not drawn) [LIAROZOLE] the “fold change (FC)” value [3] was 2.3 and the Activity [4] was “inactive”.
